What follows are compounds tested on OVCAR-3 (assay: Growth inhibition of human OVCAR-3 cells assessed as cell growth at 0.01 uM incubated for 48 hrs by sulforhodamine B assay relative to control). Conditions: read-out: Activity.
Assay type: functional
`CCc1ccccc1NC(=O)c1sc2nc3c(cc2c1N)C(=O)CCC3` gave a growth at 0.01 µM of 107%.

The compounds below were run on SR (assay: Growth inhibition of human SR cells assessed as cell growth at 1 uM incubated for 48 hrs by sulforhodamine B assay relative to control). Conditions: read-out: Activity.
Assay type: functional
`CCc1ccccc1NC(=O)c1sc2nc3c(cc2c1N)C(=O)CCC3` was tested, and the growth at 1 µM was 20%.

Each compound was assayed on HOP-62 (assay: Growth inhibition of human HOP-62 cells assessed as cell growth at 0.01 uM incubated for 48 hrs by sulforhodamine B assay relative to control). Conditions: read-out: Activity.
Assay type: functional
`CCc1ccccc1NC(=O)c1sc2nc3c(cc2c1N)C(=O)CCC3` was tested, and the growth at 0.01 µM was 91%.

What follows are compounds tested on SF-539 (assay: Growth inhibition of human SF-539 cells assessed as cell growth at 1 uM incubated for 48 hrs by sulforhodamine B assay relative to control). Conditions: read-out: Activity.
Assay type: functional
With `CCc1ccccc1NC(=O)c1sc2nc3c(cc2c1N)C(=O)CCC3` the growth at 1 µM was 11%.

The compounds below were run on MOLT-4 (assay: Growth inhibition of human MOLT-4 cells assessed as cell growth at 100 uM incubated for 48 hrs by sulforhodamine B assay relative to control). Conditions: read-out: Activity.
Assay type: functional
`CCc1ccccc1NC(=O)c1sc2nc3c(cc2c1N)C(=O)CCC3` gave a growth at 100 µM of 31%.

What follows are compounds tested on Hs-578T (assay: Growth inhibition of human Hs-578T cells assessed as cell growth at 100 uM incubated for 48 hrs by sulforhodamine B assay relative to control). Conditions: read-out: Activity.
Assay type: functional
In the case of `CCc1ccccc1NC(=O)c1sc2nc3c(cc2c1N)C(=O)CCC3`, the growth at 100 µM is reported as 15%.

These compounds were tested on HT-29 (assay: Growth inhibition of human HT-29 cells assessed as cell growth at 0.01 uM incubated for 48 hrs by sulforhodamine B assay relative to control). Conditions: read-out: Activity.
Assay type: functional
For `CCc1ccccc1NC(=O)c1sc2nc3c(cc2c1N)C(=O)CCC3`, the growth at 0.01 µM was 95%.

Each compound was assayed on SF-268 (assay: Growth inhibition of human SF-268 cells assessed as cell growth at 0.01 uM incubated for 48 hrs by sulforhodamine B assay relative to control). Conditions: read-out: Activity.
Assay type: functional
`CCc1ccccc1NC(=O)c1sc2nc3c(cc2c1N)C(=O)CCC3` was tested, and the growth at 0.01 µM was 103%.

The compounds below were run on U-251 (assay: Growth inhibition of human U-251 cells assessed as cell growth at 100 uM incubated for 48 hrs by sulforhodamine B assay relative to control). Conditions: read-out: Activity.
Assay type: functional
In the case of `CCc1ccccc1NC(=O)c1sc2nc3c(cc2c1N)C(=O)CCC3`, the growth at 100 µM is reported as -15%.

These compounds were tested on SF-295 (assay: Growth inhibition of human SF-295 cells assessed as cell growth at 1 uM incubated for 48 hrs by sulforhodamine B assay relative to control). Conditions: read-out: Activity.
Assay type: functional
`CCc1ccccc1NC(=O)c1sc2nc3c(cc2c1N)C(=O)CCC3` gave a growth at 1 µM of 13%.

The compounds below were run on MOLT-4 (assay: Growth inhibition of human MOLT-4 cells assessed as cell growth at 1 uM incubated for 48 hrs by sulforhodamine B assay relative to control). Conditions: read-out: Activity.
Assay type: functional
`CCc1ccccc1NC(=O)c1sc2nc3c(cc2c1N)C(=O)CCC3` was tested, and the growth at 1 µM was 66%.

Each compound was assayed on MDA-MB-231 (assay: Growth inhibition of human MDA-MB-231 cells assessed as cell growth at 1 uM incubated for 48 hrs by sulforhodamine B assay relative to control). Conditions: read-out: Activity.
Assay type: functional
`CCc1ccccc1NC(=O)c1sc2nc3c(cc2c1N)C(=O)CCC3` was tested, and the growth at 1 µM was 52%.

These compounds were tested on Hs-578T (assay: Growth inhibition of human Hs-578T cells assessed as cell growth at 0.1 uM incubated for 48 hrs by sulforhodamine B assay relative to control). Conditions: read-out: Activity.
Assay type: functional
In the case of `CCc1ccccc1NC(=O)c1sc2nc3c(cc2c1N)C(=O)CCC3`, the growth at 0.1 µM is reported as 80%.

These compounds were tested on ACHN (assay: Growth inhibition of human ACHN cells assessed as cell growth at 0.1 uM incubated for 48 hrs by sulforhodamine B assay relative to control). Conditions: read-out: Activity.
Assay type: functional
Compound `CCc1ccccc1NC(=O)c1sc2nc3c(cc2c1N)C(=O)CCC3` has a growth at 0.1 µM of 92%.

What follows are compounds tested on OVCAR-4 (assay: Growth inhibition of human OVCAR-4 cells assessed as cell growth at 0.01 uM incubated for 48 hrs by sulforhodamine B assay relative to control). Conditions: read-out: Activity.
Assay type: functional
`CCc1ccccc1NC(=O)c1sc2nc3c(cc2c1N)C(=O)CCC3` gave a growth at 0.01 µM of 89%.

The compounds below were run on TK-10 (assay: Growth inhibition of human TK-10 cells assessed as cell growth at 0.01 uM incubated for 48 hrs by sulforhodamine B assay relative to control). Conditions: read-out: Activity.
Assay type: functional
`CCc1ccccc1NC(=O)c1sc2nc3c(cc2c1N)C(=O)CCC3` was tested, and the growth at 0.01 µM was 93%.

What follows are compounds tested on NCI-H460 (assay: Growth inhibition of human NCI-H460 cells assessed as cell growth at 0.1 uM incubated for 48 hrs by sulforhodamine B assay relative to control). Conditions: read-out: Activity.
Assay type: functional
Work on `CCc1ccccc1NC(=O)c1sc2nc3c(cc2c1N)C(=O)CCC3` yielded a growth at 0.1 µM of 98%.

These compounds were tested on CCRF-CEM (assay: Growth inhibition of human CCRF-CEM cells assessed as cell growth at 0.1 uM incubated for 48 hrs by sulforhodamine B assay relative to control). Conditions: read-out: Activity.
Assay type: functional
Method in brief: (§1)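 NCI Developmental Therapeutics Program NCI60 panel. Compounds that were active in the 10 µM one-dose screen went on to dose–response testing. Growth at each concentration is expressed relative to untreated control (100%). GI50 (concentration giving 50% of maximal inhibition of proliferation) and TGI (concentration giving total growth inhibition) were derived from the curves.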
Compound `CCc1ccccc1NC(=O)c1sc2nc3c(cc2c1N)C(=O)CCC3` has a growth at 0.1 µM of 89%.

Each compound was assayed on MDA-MB-468 (assay: Growth inhibition of human MDA-MB-468 cells assessed as cell growth at 0.01 uM incubated for 48 hrs by sulforhodamine B assay relative to control). Conditions: read-out: Activity.
Assay type: functional
`CCc1ccccc1NC(=O)c1sc2nc3c(cc2c1N)C(=O)CCC3` gave a growth at 0.01 µM of 91%.

What follows are compounds tested on HCT-15 (assay: Growth inhibition of human HCT-15 cells assessed as cell growth at 1 uM incubated for 48 hrs by sulforhodamine B assay relative to control). Conditions: read-out: Activity.
Assay type: functional
With `CCc1ccccc1NC(=O)c1sc2nc3c(cc2c1N)C(=O)CCC3` the growth at 1 µM was 30%.

Each compound was assayed on A549 (assay: Growth inhibition of human A549/ATCC cells assessed as cell growth at 0.01 uM incubated for 48 hrs by sulforhodamine B assay relative to control). Conditions: read-out: Activity.
Assay type: functional
Method in brief: as §1
In the case of `CCc1ccccc1NC(=O)c1sc2nc3c(cc2c1N)C(=O)CCC3`, the growth at 0.01 µM is reported as 97%.

What follows are compounds tested on RPMI-8226 (assay: Growth inhibition of human RPMI-8226 cells incubated for 48 hrs by sulforhodamine B assay). Conditions: not given.
Assay type: functional
Method in brief: (§2)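 NCI DTP 60-line human tumour panel. Dose-response curves were run only for ligands active in the initial 10 µM screen. GI50 (concentration giving 50% of maximal inhibition of proliferation) and TGI (concentration giving total growth inhibition) were derived from these curves.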
In the case of `CCc1ccccc1NC(=O)c1sc2nc3c(cc2c1N)C(=O)CCC3`, the GI50 is reported as 0.853 µM, the LC50 is reported as greater than 100 µM and the TGI is reported as no less than 100 µM.

Each compound was assayed on TK-10 (assay: Growth inhibition of human TK-10 cells incubated for 48 hrs by sulforhodamine B assay). Conditions: not given.
Assay type: functional
Method in brief: as §2
`CCc1ccccc1NC(=O)c1sc2nc3c(cc2c1N)C(=O)CCC3` gave a GI50 of 23.2 µM and a TGI greater than 100 µM.

Same assay, conditions: read-out: LC50 (the source's name)
Work on `CCc1ccccc1NC(=O)c1sc2nc3c(cc2c1N)C(=O)CCC3` yielded a CC50 greater than 100 µM.

What follows are compounds tested on SK-MEL-5 (assay: Growth inhibition of human SK-MEL-5 cells incubated for 48 hrs by sulforhodamine B assay). Conditions: not given.
Assay type: functional
Method in brief: as §2
In the case of `CCc1ccccc1NC(=O)c1sc2nc3c(cc2c1N)C(=O)CCC3`, the GI50 is reported as 0.282 µM, the LC50 is reported as greater than 100 µM and the TGI is reported as greater than 100 µM.

Each compound was assayed on 786-0 (assay: Growth inhibition of human 786-0 cells assessed as cell growth at 100 uM incubated for 48 hrs by sulforhodamine B assay relative to control). Conditions: read-out: Activity.
Assay type: functional
Work on `CCc1ccccc1NC(=O)c1sc2nc3c(cc2c1N)C(=O)CCC3` yielded a growth at 100 µM of -17%.

These compounds were tested on NCI/ADR-RES (assay: Growth inhibition of human NCI/ADR-RES cells assessed as cell growth at 1 uM incubated for 48 hrs by sulforhodamine B assay relative to control). Conditions: read-out: Activity.
Assay type: functional
With `CCc1ccccc1NC(=O)c1sc2nc3c(cc2c1N)C(=O)CCC3` the growth at 1 µM was 21%.

These compounds were tested on SK-MEL-2 (assay: Growth inhibition of human SK-MEL-2 cells incubated for 48 hrs by sulforhodamine B assay). Conditions: not given.
Assay type: functional
Method in brief: as §2
`CCc1ccccc1NC(=O)c1sc2nc3c(cc2c1N)C(=O)CCC3` was tested, and the LC50 was greater than 100 µM and the TGI was greater than 100 µM.

What follows are compounds tested on UO-31 (assay: Growth inhibition of human UO-31 cells assessed as cell growth at 0.01 uM incubated for 48 hrs by sulforhodamine B assay relative to control). Conditions: read-out: Activity.
Assay type: functional
`CCc1ccccc1NC(=O)c1sc2nc3c(cc2c1N)C(=O)CCC3` gave a growth at 0.01 µM of 90%.

What follows are compounds tested on NCI-H522 (assay: Growth inhibition of human NCI-H522 cells incubated for 48 hrs by sulforhodamine B assay). Conditions: not given.
Assay type: functional
Method in brief: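 NCI60 panel at the NCI Developmental Therapeutics Program. Only compounds active in the 10 µM screen went to dose-response testing. GI50, the concentration giving 50% of maximal inhibition of proliferation, and TGI, the concentration giving total growth inhibition, were derived from the dose-response curves.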
Work on `CCc1ccccc1NC(=O)c1sc2nc3c(cc2c1N)C(=O)CCC3` yielded a GI50 of 0.502 µM, an LC50 greater than 100 µM and a TGI greater than 100 µM.

What follows are compounds tested on IGROV-1 (assay: Growth inhibition of human IGROV-1 cells assessed as cell growth at 1 uM incubated for 48 hrs by sulforhodamine B assay relative to control). Conditions: read-out: Activity.
Assay type: functional
With `CCc1ccccc1NC(=O)c1sc2nc3c(cc2c1N)C(=O)CCC3` the growth at 1 µM was 62%.

What follows are compounds tested on SK-OV-3 (assay: Growth inhibition of human SK-OV-3 cells assessed as cell growth at 1 uM incubated for 48 hrs by sulforhodamine B assay relative to control). Conditions: read-out: Activity.
Assay type: functional
`CCc1ccccc1NC(=O)c1sc2nc3c(cc2c1N)C(=O)CCC3` gave a growth at 1 µM of 30%.

These compounds were tested on M14 (assay: Growth inhibition of human M14 cells assessed as cell growth at 0.01 uM incubated for 48 hrs by sulforhodamine B assay relative to control). Conditions: read-out: Activity.
Assay type: functional
Compound `CCc1ccccc1NC(=O)c1sc2nc3c(cc2c1N)C(=O)CCC3` has a growth at 0.01 µM of 90%.

These compounds were tested on DU-145 (assay: Growth inhibition of human DU-145 cells assessed as cell growth at 0.01 uM incubated for 48 hrs by sulforhodamine B assay relative to control). Conditions: read-out: Activity.
Assay type: functional
Method in brief: as §1
Work on `CCc1ccccc1NC(=O)c1sc2nc3c(cc2c1N)C(=O)CCC3` yielded a growth at 0.01 µM of 105%.

Reference: ChEMBL document CHEMBL4715736, “Identification of anticancer agents based on the thieno[2,3-b]pyridine and 1H-pyrazole molecular scaffolds” (2016)
